Marks after values point to notes of the source that are not given here.
What was measured:
[1] = Plasma PK after single oral doses; assay type: in vivo, human; details: for AUCinf, arithmetic mean (SD) / AUCinf, geometric mean (%CV) / Cmax, arithmetic mean (SD) / Cmax, geometric mean (%CV) / tmax, median (range) / t½, arithmetic mean (SD): n=6; for tmax, J‐W difference of median: Japanese‐Western
How it was run: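 Healthy Japanese and Western volunteers took single oral doses of 1, 5 and 30 mg or placebo with 240 mL water on days 1, 4 and 7, with a 2-day washout. Heparinized blood was taken predose and at 0.25–48 h, centrifuged within 30 min at 4°C, and the plasma frozen at –20°C. Assay was LC-MS/MS (0.100–350 ng/mL), with values below the quantification limit set to zero. Japanese/Western geometric mean ratios came from log-scale ANOVA.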

Urinary PK = assay type: in vivo, human; details: for Ae6, arithmetic mean (SD) / Ae12, arithmetic mean (SD) / Ae24%, arithmetic mean (SD) / CLR, arithmetic mean (SD) / CLR, geometric mean (%CV) / CLR, median: Cohort A
[2] = Plasma PK after single and multiple doses; assay type: in vivo, human; details: Japanese, Cohort B; for AUCτ, arithmetic mean (SD) / AUCτ, geometric mean (%CV): τ 12 hours
[3] = humans; cited from earlier work
Safety and tolerability = assay type: in vivo, human
How it was run: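 Healthy Japanese volunteers (Cohort B) were randomised 3:1 to a single oral 15 mg test compound dose or matching placebo on day 1, then 15 mg BID for 5 days (single dose on the last day) or placebo. Adverse events (intensity and treatment relatedness), clinical observations and vital signs were monitored throughout. ECG was done at specified post-dose times. Physical examination was on day 0 and 72 h after the final dose.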

[4] = 15 mg BID over 14 days, healthy volunteers; cited from earlier work
[5] = Japanese, single oral 1 mg, Cohort A
[6] = Japanese, single oral 5 mg, Cohort A
[7] = Japanese, single oral 30 mg, Cohort A
[8] = Western, single oral 1 mg, Cohort A
[9] = Western, single oral 5 mg, Cohort A
[10] = Western, single oral 30 mg, Cohort A
[11] = Japanese, Cohort B, single 15 mg dose
[12] = Japanese, single oral 1 mg, n=6
[13] = Japanese, single oral 5 mg, n=5
[14] = Japanese, single oral 5 mg, n=6
[15] = Japanese, single oral 30 mg, n=6
[16] = Western, single oral 30 mg, n=6
[17] = day 8 multiple dose 15 mg BID for 5 days, n=6
[18] = Cohort B Japanese, 15 mg BID, N=6

C[C@@H]1CCN(C(=O)CC#N)C[C@@H]1N(C)c1ncnc2[nH]ccc12 [tofacitinib]
differences in systemic exposure (Cmax, AUCinf) between Japanese and Western volunteers ([1]; 1, 5, 30 mg single doses, analysis of variance): No significant differences | AUCinf, arithmetic mean (SD) [1, 5]: 22.8 (6.37) ng ⋅ h/mL | AUCinf, geometric mean (%CV) [1, 5]: 22.0 (28) ng ⋅ h/mL | Cmax, arithmetic mean (SD) [1, 5]: 7.38 (1.05) ng/mL | Cmax, geometric mean (%CV) [1, 5]: 7.32 (14) ng/mL | tmax, median (range) [1, 5]: 0.75 (0.50‐2.00) h | t½, arithmetic mean (SD) [1, 5]: 1.96 (0.240) h | AUCinf, arithmetic mean (SD) [1, 6]: 114 (25.5) ng ⋅ h/mL | AUCinf, geometric mean (%CV) [1, 6]: 111 (22) ng ⋅ h/mL | Cmax, arithmetic mean (SD) [1, 6]: 43.1 (15.0) ng/mL | Cmax, geometric mean (%CV) [1, 6]: 41.3 (35) ng/mL | tmax, median (range) [1, 6]: 0.50 (0.50‐1.00) h | t½, arithmetic mean (SD) [1, 6]: 2.49 (0.570) h | AUCinf, arithmetic mean (SD) [1, 7]: 775 (203) ng ⋅ h/mL | AUCinf, geometric mean (%CV) [1, 7]: 754 (26) ng ⋅ h/mL | Cmax, arithmetic mean (SD) [1, 7]: 324 (82.7) ng/mL | Cmax, geometric mean (%CV) [1, 7]: 315 (25) ng/mL | tmax, median (range) [1, 7]: 0.50 (0.50‐1.00) h | t½, arithmetic mean (SD) [1, 7]: 3.14 (0.497) h | tmax, J‐W difference of median ([1]; single oral 1 mg, Cohort A): 0.00 h | tmax, J‐W difference of median ([1]; single oral 5 mg, Cohort A): 0.00 h | tmax, J‐W difference of median ([1]; single oral 30 mg, Cohort A): 0.00 h | AUCinf, arithmetic mean (SD) [1, 8]: 22.9 (2.52) ng ⋅ h/mL | AUCinf, geometric mean (%CV) [1, 8]: 22.8 (11) ng ⋅ h/mL | Cmax, arithmetic mean (SD) [1, 8]: 7.53 (1.69) ng/mL | Cmax, geometric mean (%CV) [1, 8]: 7.36 (22) ng/mL | tmax, median (range) [1, 8]: 0.75 (0.50‐1.00) h | t½, arithmetic mean (SD) [1, 8]: 2.14 (0.210) h | AUCinf, arithmetic mean (SD) [1, 9]: 120 (16.8) ng ⋅ h/mL | AUCinf, geometric mean (%CV) [1, 9]: 119 (14) ng ⋅ h/mL | Cmax, arithmetic mean (SD) [1, 9]: 36.0 (9.78) ng/mL | Cmax, geometric mean (%CV) [1, 9]: 34.9 (27) ng/mL | tmax, median (range) [1, 9]: 0.50 (0.50‐2.00) h | t½, arithmetic mean (SD) [1, 9]: 2.85 (0.691) h | AUCinf, arithmetic mean (SD) [1, 10]: 797 (131) ng ⋅ h/mL | AUCinf, geometric mean (%CV) [1, 10]: 788 (16) ng ⋅ h/mL | Cmax, arithmetic mean (SD) [1, 10]: 269 (47.9) ng/mL | Cmax, geometric mean (%CV) [1, 10]: 265 (18) ng/mL | tmax, median (range) [1, 10]: 0.50 (0.50‐1.00) h | t½, arithmetic mean (SD) [1, 10]: 3.50 (0.349) h | geometric mean Cmax in Japanese higher than in Western volunteers ([1]; single 5 and 30 mg doses, Cohort A): approximately 19% | increase of systemic exposure with dose ([1]; single oral doses 1, 5, 30 mg): approximately dose‐proportional | CLR reduction after multiple‐dose vs single‐dose administration, average (Urinary PK; Japanese, Cohort B, 15 mg): 24% | CLR, geometric mean [SD] (Urinary PK; Japanese, Cohort B, multiple dose 15 mg BID): 120 mL/min | Ae24%, arithmetic mean (SD) percentage of unchanged tofacitinib excreted in urine 24 hours after dose (Urinary PK; [11]): 27.1% | CLR, geometric mean [SD] (Urinary PK; [11]): 158 mL/min | Mean CLR decrease with increasing dose (Urinary PK; Japanese, single doses 1 to 30 mg (162 to 148 mL/min)): 8.6% | Ae6, arithmetic mean (SD) (Urinary PK; [12]): 0.191 (0.0469) mg | Ae12, arithmetic mean (SD) (Urinary PK; [12]): 0.215 (0.0527) mg | Ae24%, arithmetic mean (SD) (Urinary PK; [12]): 22.0% | CLR, arithmetic mean (SD) (Urinary PK; [12]): 166 (45.2) mL/min | CLR, geometric mean (%CV) (Urinary PK; [12]): 162 (27) mL/min | CLR, median (Urinary PK; [12]): 144 mL/min | Ae24%, arithmetic mean (SD) (Urinary PK; Japanese, single oral 1 mg, n=6, listed as Tofacitinib): 22.0 (5.34) % | Ae12, arithmetic mean (SD) (Urinary PK; [13]): 0.995 ^c (0.367) mg | Ae24%, arithmetic mean (SD) (Urinary PK; [13]): 20.4% | CLR, geometric mean (%CV) (Urinary PK; [13]): 134 ^c (25) mL/min | Ae24%, arithmetic mean (SD) (Urinary PK; Japanese, single oral 5 mg, n=5, listed as Tofacitinib): 20.4 ^c (7.51) % | Ae6, arithmetic mean (SD) (Urinary PK; [14]): 0.890 (0.327) mg | CLR, arithmetic mean (SD) (Urinary PK; [14]): 137 (33.8) mL/min | CLR, median (Urinary PK; [14]): 136 mL/min | Ae6, arithmetic mean (SD) (Urinary PK; [15]): 5.59 (0.832) mg | Ae12, arithmetic mean (SD) (Urinary PK; [15]): 6.46 (0.791) mg | Ae24%, arithmetic mean (SD) (Urinary PK; [15]): 22.5% | CLR, arithmetic mean (SD) (Urinary PK; [15]): 153 (41.8) mL/min | CLR, geometric mean (%CV) (Urinary PK; [15]): 148 (27) mL/min | CLR, median (Urinary PK; [15]): 149 mL/min | Ae24%, arithmetic mean (SD) (Urinary PK; Japanese, single oral 30 mg, n=6, listed as Tofacitinib): 22.5 (3.00) % | Mean CLR decrease with increasing dose (Urinary PK; Western, single doses 1 to 30 mg (160 to 124 mL/min)): 22.5% | Ae24%, arithmetic mean (SD) (Urinary PK; Western, single oral 1 mg, n=5): 21.2% | CLR, geometric mean (%CV) (Urinary PK; Western, single oral 1 mg, n=5): 160 ^c (11) mL/min | Ae24%, arithmetic mean (SD) (Urinary PK; Western, single oral 1 mg, n=5, listed as Tofacitinib): 21.2 ^c (0.865) % | Ae6, arithmetic mean (SD) (Urinary PK; Western, single oral 1 mg, n=6): 0.169 (0.0128) mg | Ae12, arithmetic mean (SD) (Urinary PK; Western, single oral 1 mg, n=6): 0.199 (0.0127) mg | CLR, arithmetic mean (SD) (Urinary PK; Western, single oral 1 mg, n=6): 161 (17.7) mL/min | CLR, median (Urinary PK; Western, single oral 1 mg, n=6): 158 mL/min | Ae12, arithmetic mean (SD) (Urinary PK; Western, single oral 5 mg, n=5): 0.919 ^c (0.265) mg | Ae24%, arithmetic mean (SD) (Urinary PK; Western, single oral 5 mg, n=5): 19.9% | CLR, geometric mean (%CV) (Urinary PK; Western, single oral 5 mg, n=5): 136 ^c (29) mL/min | Ae24%, arithmetic mean (SD) (Urinary PK; Western, single oral 5 mg, n=5, listed as Tofacitinib): 19.9 ^c (5.15) % | Ae6, arithmetic mean (SD) (Urinary PK; Western, single oral 5 mg, n=6): 0.744 (0.224) mg | CLR, arithmetic mean (SD) (Urinary PK; Western, single oral 5 mg, n=6): 141 (40.6) mL/min | CLR, median (Urinary PK; Western, single oral 5 mg, n=6): 148 mL/min | Ae6, arithmetic mean (SD) (Urinary PK; [16]): 4.15 (1.11) mg | Ae12, arithmetic mean (SD) (Urinary PK; [16]): 5.63 (1.28) mg | Ae24%, arithmetic mean (SD) (Urinary PK; [16]): 19.8% | CLR, arithmetic mean (SD) (Urinary PK; [16]): 127 (30.1) mL/min | CLR, geometric mean (%CV) (Urinary PK; [16]): 124 (24) mL/min | CLR, median (Urinary PK; [16]): 127 mL/min | Ae24%, arithmetic mean (SD) (Urinary PK; Western, single oral 30 mg, n=6, listed as Tofacitinib): 19.8 (4.11) % | percentage of unchanged tofacitinib excreted in urine (Urinary PK; over 24 hours after single‐dose administration, across doses and ethnicities): approximately 20% | drug accumulation upon repeat dosing ([2]; 15 mg BID): negligible drug accumulation | time to steady state plasma concentration ([2]; 15 mg BID for 5 days): ≤ 24 h | AUCinf, arithmetic mean (SD) ([2]; day 1 single dose 15 mg, n=6): 417 (133) ng ⋅ h/mL | AUCinf, geometric mean (%CV) ([2]; day 1 single dose 15 mg, n=6): 399 (32) ng ⋅ h/mL | Cmax, arithmetic mean (SD) ([2]; day 1 single dose 15 mg, n=6): 149 (50.6) ng/mL | Cmax, geometric mean (%CV) ([2]; day 1 single dose 15 mg, n=6): 141 (34) ng/mL | tmax, median (range) ([2]; day 1 single dose 15 mg, n=6): 0.75 (0.50‐1.00) h | t½, arithmetic mean (SD) ([2]; day 1 single dose 15 mg, n=6): 3.14 (0.672) h | AUCτ, arithmetic mean (SD) ([2]; day 1 single dose 15 mg, n=6): 403 (128) ng ⋅ h/mL | AUCτ, geometric mean (%CV) ([2]; day 1 single dose 15 mg, n=6): 387 (32) ng ⋅ h/mL | Cmax, arithmetic mean (SD) [2, 17]: 143 (45.9) ng/mL | Cmax, geometric mean (%CV) [2, 17]: 136 (32) ng/mL | tmax, median (range) [2, 17]: 0.75 (0.50‐1.00) h | t½, arithmetic mean (SD) [2, 17]: 3.28 (0.544) h | AUCτ, arithmetic mean (SD) [2, 17]: 457 (116) ng ⋅ h/mL | AUCτ, geometric mean (%CV) [2, 17]: 445 (25) ng ⋅ h/mL | contribution of renal clearance to clearance [3]: approximately 30% | Constipation, n (all causality) (Safety and tolerability; [18]): 1 | Hunger, n (all causality) (Safety and tolerability; [18]): 2 | Skin irritation, n (all causality) (Safety and tolerability; [18]): 1 | adverse events of moderate intensity: skin irritation, events (Safety and tolerability; Cohort B, single dose 15 mg, not considered related to study treatment): 1 | renal function (individual creatinine levels) following repeat administration (Safety and tolerability; Japanese, Cohort B, 15 mg BID): renal function remained unaffected | changes in vital signs or ECG measurements (Safety and tolerability; whole study): no clinically significant changes | clinically significant laboratory abnormalities (Safety and tolerability; whole study): no volunteers had clinically significant laboratory abnormalities | serious adverse events or deaths (Safety and tolerability; whole study, Cohorts A and B): No serious adverse events or deaths were reported | effect on glomerular filtration rate [4]: did not alter the glomerular filtration rate

— PMC7003739 (Clinical Pharmacology in Drug Development, 2019)
